Results reported in ChEMBL document CHEMBL1154914, “Orally bioavailable anti-HBV dinucleotide acyloxyalkyl prodrugs” (Bioorg Med Chem Lett, 2010).
Activity calls are given as the source filed them. No cut-off for these calls is given here.

What was measured:
[1] = Cytotoxicity against african green monkey Vero cells after 24 hrs by MTT assay; type: cell-based; details: chlorocebus sabaeus
[2] = Cytotoxicity against MDBK cells after 24 hrs by MTT assay; type: cell-based, Bos taurus; details: cattle
[3] = Half life in simulated gastric fluid after 1 hr by reverse phase HPLC; type: physicochemical
In short: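 Prodrug stock of 2 mg/200 μL DMSO, diluted 1:20 in USP simulated gastric fluid and held at 37 °C for 1 h. Timed aliquots were quenched with methanol, brought to pH 6.0 with NH4OAc/NaOH, centrifuged and concentrated. Read by reversed-phase C18 HPLC using a 30 min gradient from 0.1 M NH4OAc to 80:20 CH3CN:NH4OAc at 1 mL/min.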

[4] = Cytotoxicity against human HFF cells after 24 hrs by MTT assay; type: cell-based
Hepatitis B virus [5] = experiment: Antiviral activity against HBV infected in mouse assessed as liver HBV DNA level at 300-400 mg/kg, po QD for 14 days by Southern blotting; type: functional, organism-based
In short: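 HBV transgenic mice, pre-biopsied for liver HBV DNA and block-randomized (8/group). Dosed 300 to 400 mg/kg by oral gavage once daily for 14 days in 0.05 M citric acid pH 2.4 (0.1 mL per 20 g). Liver Southern blot with a 32P HBV genomic probe, hybridized overnight at 60°C and read by phosphorimaging. Viral DNA was ratioed to the transgene band (1.3 copies/cell). ADV was the positive control.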

Hepatitis B virus [6] = experiment: Antiviral activity against wild type HBV infected in HepG2.2.15 cells assessed as nucleic acid and protein levels dosed daily for 9 days and measured 24 hrs after last treatment by Southern blot hybridization; type: functional, organism-based, HepG2 2.2.15; details: for EC50: Hepatitis B virus, HepG2 2.2.15
Hepatitis B virus [7] = experiment: Antiviral activity against 3TC-resistant HBV with polymerase L180M mutation infected in HepG2.2.15 cells assessed as nucleic acid and protein levels dosed daily for 9 days and measured 24 hrs after last treatment by Southern blot hybridization; type: functional, organism-based, HepG2 2.2.15; details: for EC50: Hepatitis B virus, HepG2 2.2.15
Hepatitis B virus [8] = experiment: Antiviral activity against 3TC-resistant HBV with polymerase LMMV mutation infected in HepG2.2.15 cells assessed as nucleic acid and protein levels dosed daily for 9 days and measured 24 hrs after last treatment by Southern blot hybridization; type: functional, organism-based, HepG2 2.2.15; details: for EC50: Hepatitis B virus, HepG2 2.2.15
Hepatitis B virus [9] = experiment: Antiviral activity against 3TC-resistant HBV with polymerase M204V mutation infected in HepG2.2.15 cells assessed as nucleic acid and protein levels dosed daily for 9 days and measured 24 hrs after last treatment by Southern blot hybridization; type: functional, organism-based, HepG2 2.2.15; details: for EC50: Hepatitis B virus, HepG2 2.2.15
Hepatitis B virus [10] = experiment: Antiviral activity against ADV-resistant HBV N236T mutation infected in HepG2.2.15 cells assessed as nucleic acid and protein levels dosed daily for 9 days and measured 24 hrs after last treatment by Southern blot hybridization; type: functional, organism-based, HepG2 2.2.15; details: for EC50: Hepatitis B virus, HepG2 2.2.15
Hepatitis B virus [11] = experiment: Antiviral activity against 3TC-resistant HBV with polymerase M204I mutation infected in HepG2.2.15 cells assessed as nucleic acid and protein levels dosed daily for 9 days and measured 24 hrs after last treatment by Southern blot hybridization; type: functional, organism-based, HepG2 2.2.15; details: for EC50: Hepatitis B virus, HepG2 2.2.15
Mus musculus = experiment: Toxicity against HBV infected mouse at 300-400 mg/kg, po QD for 14 days; type: organism-based; details: in vivo, 336 h
Hepatitis B virus [12] = experiment: Antiviral activity against HBV infected in mouse assessed as reduction in liver HBV DNA level dosed po QD for 14 days by Southern blotting; type: functional, organism-based
In short: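 HBV transgenic mice, pre-biopsied for liver HBV DNA and block-randomized (8/group). Gavaged at 1, 5, 10 or 100 mg/kg once daily for 14 days in 0.05 M citric acid pH 2.4, against placebo and an ADV control. Liver taken after the last dose. HBV DNA by Southern blot with a 32P genomic probe and phosphorimaging, normalized to the transgene band (1.3 copies/cell).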

[13] = Half life in simulated intestinal fluid after 1 hr by reverse phase HPLC; type: physicochemical
In short: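 Prodrug stock (2 mg per 200 μL DMSO) diluted 1:20 into simulated intestinal fluid and held at 37 °C for 1 h. Aliquots at selected times were quenched with methanol, brought to pH 6.0 with NH4OAc/NaOH, centrifuged, concentrated and redissolved in 0.1 M NH4OAc. Analysed by reversed-phase C18 HPLC with photodiode-array detection, 0.1 M NH4OAc to 80:20 CH3CN:NH4OAc gradient over 30 min.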

| half-life [13] | SMILES | CC50 at 24 h [1] | CC50 at 24 h [2] | half-life [3] | CC50 at 24 h [4] | Activity (Hepatitis B virus [5]) | EC90 (Hepatitis B virus [6]) | EC50 (Hepatitis B virus [6]) | EC90 (Hepatitis B virus [7]) | EC50 (Hepatitis B virus [7]) | EC90 (Hepatitis B virus [8]) | EC50 (Hepatitis B virus [8]) | EC90 (Hepatitis B virus [9]) | EC50 (Hepatitis B virus [9]) | EC90 (Hepatitis B virus [10]) | EC50 (Hepatitis B virus [10]) | EC90 (Hepatitis B virus [11]) | EC50 (Hepatitis B virus [11]) | Activity (Mus musculus) | Activity (Hepatitis B virus [12]) |
| --- | --- | --- | --- | --- | --- | --- | --- | --- | --- | --- | --- | --- | --- | --- | --- | --- | --- | --- | --- | --- |
| – | CO[C@@H]1[C@H](OP(=O)(OC[C@H]2O[C@@H](n3cnc4c(N)ncnc43)C[C@@H]2O)SCOC(=O)C(C)(C)C)[C@@H](CO)O[C@H]1n1ccc(=O)[nH]c1=O (stereo partly drawn) | > 1000 µM | > 1000 µM | > 1 h | > 1000 µM | Active | – | – | – | – | – | – | – | – | – | – | – | – | – | – |
| – | CC(C)(C)C(=O)OCOP(=O)(COCCn1cnc2c(N)ncnc21)OCOC(=O)C(C)(C)C [ADEFOVIR DIPIVOXIL] | – | – | – | – | – | 7 µM | 1.5 µM | 8.2 µM | 2.1 µM | 8.3 µM | 2.2 µM | 7.2 µM | 1.8 µM | 29 µM | 7.5 µM | 8 µM | 2 µM | – | – |
| – | CO[C@@H]1[C@H](OP(=O)(OC[C@H]2O[C@@H](n3cnc4c(N)ncnc43)C[C@@H]2O)SCOC(=O)OC(C)C)[C@@H](CO)O[C@H]1n1ccc(=O)[nH]c1=O (stereo partly drawn) [INARIGIVIR SOPROXIL] | > 1000 µM | > 1000 µM | > 1 h | > 1000 µM | Active | 8.5 µM | 2.5 µM | 8.6 µM | 2.1 µM | 9.3 µM | 3.1 µM | 8.3 µM | 2.4 µM | 8.7 µM | 2.8 µM | 9.2 µM | 3 µM | Non-toxic | Dose-dependent effect |
| 1 h | CO[C@@H]1[C@H](OP(=O)(S)OC[C@H]2O[C@@H](n3cnc4c(N)ncnc43)C[C@@H]2O)[C@@H](CO)O[C@H]1n1ccc(=O)[nH]c1=O (stereo partly drawn) [INARIGIVIR] | > 1000 µM | > 1000 µM | < 0.25 h | > 1000 µM | – | – | – | – | – | – | – | – | – | – | – | – | – | – | – |
| – | Nc1ccn([C@@H]2CS[C@H](CO)O2)c(=O)n1 [LAMIVUDINE] | – | – | – | – | – | 0.7 µM | 0.2 µM | 20 µM | 5.3 µM | >100 µM | > 100 µM | >100 µM | > 100 µM | 0.8 µM | 0.2 µM | >100 µM | > 100 µM | – | – |
